Reference: article PMC11318567 (Computational and Structural Biotechnology Journal, 2024)
“Also recorded” adds a separate entry of the source.

Experiments:
U251 = experiment: NCI-60 screening; format: cell-based; conditions: Homo sapiens, U-251, read-out: inhibition of cell growth
[1] = test system: NCI-60 human cancer cell lines; experiment: NCI-60 screening, whole panel; format: cell-based; conditions: 10 µM
SK-MEL-5 = experiment: NCI-60 screening; format: cell-based; conditions: Homo sapiens, SK-MEL-5, read-out: inhibition of cell growth
[2] = biological target: ATPase domain of topo IIα (Homo sapiens, UniProt P11388); experiment: 1H STD NMR experiments; format: binding; conditions: protein:ligand ratio 1:100
How it was run: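 Runs were at 600 MHz, 25 °C, with a 100 ms T₁ρ filter. On-resonance saturation was at −0.727 ppm and off-resonance at 30 ppm. Saturation was 0.5 or 1 s depending on compound, with relaxation delay 4 or 1.5 s. Epitope maps come from STD amplification factors.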

human topo IIα [3] = biological target: T1, human topo IIα (Homo sapiens, UniProt P11388); experiment: Human topo IIα-mediated decatenation assay; format: biochemical; conditions: for IC50, topo IIα-mediated decatenation assay: average of two replicates
[4] = Solubility as observed during preparation for assays; format: physicochemical
wheatgerm topo I = experiment: Wheatgerm topo I unwinding assay; format: biochemical, wheat germ; conditions: 7.8, 15.6, 31.25, 125 μM
How it was run: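 Wheat germ topo I plasmid unwinding run in duplicate at 7.8, 15.6, 31.25 and 125 µM test compound, with the intercalator m-AMSA as positive control.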

human topo IIα [5] = biological target: T1, human topo IIα; experiment: Human topoisomerase IIα-mediated cleavage assay; format: biochemical; conditions: 7.8-125 μM
human topo IIα [6] = biological target: T1, human topo IIα; experiment: Human topo IIα competitive cleavage assay; format: biochemical; conditions: in the presence of 50 μM etoposide
human topo II = human topo II (Homo sapiens, UniProt P11388); experiment: Competitive ATPase assay; format: biochemical; conditions: IC50 versus ATP concentration
How it was run: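 NADH-coupled ATPase (pyruvate kinase/lactate dehydrogenase, phosphoenolpyruvate) with human topo II at 14 nM final and linear pBR322. Buffer was 20 mM Tris-HCl, 5 mM Mg acetate, 125 mM K acetate, 2 mM DTT, pH 7.9. Compound in DMSO went in before enzyme, then a 10–15 min OD340 pre-run. ATP was added at varying concentrations and OD340 followed for up to 30 min at 37 °C, in duplicate. Hydrolysis rates vs ATP gave IC50 at each ATP level.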

human topo IIβ = human topo IIβ (Homo sapiens, UniProt Q02880); experiment: Human topo IIβ-mediated decatenation assay; format: biochemical
human topo IIα [7] = biological target: T1, human topo IIα; experiment: Human topoisomerase IIα-mediated relaxation assay; format: biochemical

T1 sequence (P11388 whole entry): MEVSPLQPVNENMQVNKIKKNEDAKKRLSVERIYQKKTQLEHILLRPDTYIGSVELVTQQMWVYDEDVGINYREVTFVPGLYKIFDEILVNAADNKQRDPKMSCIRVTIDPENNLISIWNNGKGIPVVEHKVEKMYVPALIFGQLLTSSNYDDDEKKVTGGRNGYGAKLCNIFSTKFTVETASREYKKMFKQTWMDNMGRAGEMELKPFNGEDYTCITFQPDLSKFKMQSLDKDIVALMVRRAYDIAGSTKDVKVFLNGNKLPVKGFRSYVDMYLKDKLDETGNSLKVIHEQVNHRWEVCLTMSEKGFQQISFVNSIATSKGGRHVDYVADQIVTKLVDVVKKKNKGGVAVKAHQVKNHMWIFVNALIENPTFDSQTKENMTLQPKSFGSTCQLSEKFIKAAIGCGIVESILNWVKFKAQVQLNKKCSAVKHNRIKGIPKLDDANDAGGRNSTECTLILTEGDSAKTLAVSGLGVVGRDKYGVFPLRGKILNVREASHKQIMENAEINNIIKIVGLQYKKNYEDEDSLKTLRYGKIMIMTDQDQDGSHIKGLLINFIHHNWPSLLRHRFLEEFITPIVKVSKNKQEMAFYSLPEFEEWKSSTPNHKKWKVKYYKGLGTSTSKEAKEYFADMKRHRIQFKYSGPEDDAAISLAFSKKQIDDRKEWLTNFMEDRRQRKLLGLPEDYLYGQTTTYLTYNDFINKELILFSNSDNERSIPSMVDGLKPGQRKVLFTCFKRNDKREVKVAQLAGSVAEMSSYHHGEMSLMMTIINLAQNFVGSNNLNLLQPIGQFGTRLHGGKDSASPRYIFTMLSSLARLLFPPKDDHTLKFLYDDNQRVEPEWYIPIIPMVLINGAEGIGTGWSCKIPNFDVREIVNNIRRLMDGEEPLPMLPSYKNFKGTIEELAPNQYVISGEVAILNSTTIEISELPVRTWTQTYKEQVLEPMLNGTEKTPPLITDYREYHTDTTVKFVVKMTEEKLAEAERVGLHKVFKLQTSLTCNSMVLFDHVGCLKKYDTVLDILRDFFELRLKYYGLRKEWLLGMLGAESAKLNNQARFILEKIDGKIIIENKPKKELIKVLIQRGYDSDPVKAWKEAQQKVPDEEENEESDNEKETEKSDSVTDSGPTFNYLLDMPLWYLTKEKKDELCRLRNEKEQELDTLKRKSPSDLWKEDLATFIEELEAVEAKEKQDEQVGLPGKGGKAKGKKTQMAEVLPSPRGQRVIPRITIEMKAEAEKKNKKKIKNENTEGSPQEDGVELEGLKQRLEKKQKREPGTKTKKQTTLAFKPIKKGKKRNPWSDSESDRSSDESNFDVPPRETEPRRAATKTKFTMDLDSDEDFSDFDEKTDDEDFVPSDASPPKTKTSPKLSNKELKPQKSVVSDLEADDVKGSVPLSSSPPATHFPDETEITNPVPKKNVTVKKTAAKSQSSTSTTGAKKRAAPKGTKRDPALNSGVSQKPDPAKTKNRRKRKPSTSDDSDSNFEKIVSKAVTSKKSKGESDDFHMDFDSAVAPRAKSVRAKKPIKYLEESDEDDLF
human topo IIβ, sequence (Q02880 whole entry): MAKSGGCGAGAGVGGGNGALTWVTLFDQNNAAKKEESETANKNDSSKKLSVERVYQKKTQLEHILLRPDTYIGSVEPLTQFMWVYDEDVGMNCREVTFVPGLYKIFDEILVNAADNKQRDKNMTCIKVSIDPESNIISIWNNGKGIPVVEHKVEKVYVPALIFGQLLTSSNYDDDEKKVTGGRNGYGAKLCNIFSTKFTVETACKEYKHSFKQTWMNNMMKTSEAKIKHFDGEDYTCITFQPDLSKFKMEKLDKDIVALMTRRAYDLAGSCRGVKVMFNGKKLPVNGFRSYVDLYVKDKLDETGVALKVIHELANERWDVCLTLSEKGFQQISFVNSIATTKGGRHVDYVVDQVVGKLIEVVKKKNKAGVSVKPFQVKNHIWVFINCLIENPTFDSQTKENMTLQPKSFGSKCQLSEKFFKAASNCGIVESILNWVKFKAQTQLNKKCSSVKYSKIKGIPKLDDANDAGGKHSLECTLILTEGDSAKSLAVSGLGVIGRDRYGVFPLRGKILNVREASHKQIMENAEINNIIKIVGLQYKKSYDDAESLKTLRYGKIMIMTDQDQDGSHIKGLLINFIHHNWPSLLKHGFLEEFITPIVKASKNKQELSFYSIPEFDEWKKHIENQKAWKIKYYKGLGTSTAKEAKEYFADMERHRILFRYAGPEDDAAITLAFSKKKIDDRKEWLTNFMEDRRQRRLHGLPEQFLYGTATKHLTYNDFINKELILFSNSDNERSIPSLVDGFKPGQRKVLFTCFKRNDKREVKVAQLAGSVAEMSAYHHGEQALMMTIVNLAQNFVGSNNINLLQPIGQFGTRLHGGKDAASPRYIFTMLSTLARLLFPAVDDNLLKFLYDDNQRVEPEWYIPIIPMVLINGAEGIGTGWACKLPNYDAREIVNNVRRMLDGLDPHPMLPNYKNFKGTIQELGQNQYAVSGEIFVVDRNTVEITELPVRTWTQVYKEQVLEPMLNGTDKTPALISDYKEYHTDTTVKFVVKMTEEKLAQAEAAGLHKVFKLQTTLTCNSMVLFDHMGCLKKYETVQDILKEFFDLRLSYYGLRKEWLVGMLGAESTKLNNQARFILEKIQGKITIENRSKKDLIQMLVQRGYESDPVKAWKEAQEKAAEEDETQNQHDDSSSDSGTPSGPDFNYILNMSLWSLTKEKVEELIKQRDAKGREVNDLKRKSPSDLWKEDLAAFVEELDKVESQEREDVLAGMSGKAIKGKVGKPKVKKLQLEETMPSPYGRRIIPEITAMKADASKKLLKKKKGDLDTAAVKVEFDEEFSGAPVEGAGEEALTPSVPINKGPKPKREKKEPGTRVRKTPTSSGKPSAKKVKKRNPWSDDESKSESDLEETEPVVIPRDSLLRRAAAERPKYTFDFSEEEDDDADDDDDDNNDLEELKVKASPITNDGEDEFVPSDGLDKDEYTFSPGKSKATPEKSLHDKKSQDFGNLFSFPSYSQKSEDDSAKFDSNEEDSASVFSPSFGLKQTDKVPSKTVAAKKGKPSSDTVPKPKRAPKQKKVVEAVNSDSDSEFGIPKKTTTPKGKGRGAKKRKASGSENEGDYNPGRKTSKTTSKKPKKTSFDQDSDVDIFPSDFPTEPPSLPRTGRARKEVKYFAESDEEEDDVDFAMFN
ATPase domain of topo IIα, sequence (P11388 1-453 limits assumed): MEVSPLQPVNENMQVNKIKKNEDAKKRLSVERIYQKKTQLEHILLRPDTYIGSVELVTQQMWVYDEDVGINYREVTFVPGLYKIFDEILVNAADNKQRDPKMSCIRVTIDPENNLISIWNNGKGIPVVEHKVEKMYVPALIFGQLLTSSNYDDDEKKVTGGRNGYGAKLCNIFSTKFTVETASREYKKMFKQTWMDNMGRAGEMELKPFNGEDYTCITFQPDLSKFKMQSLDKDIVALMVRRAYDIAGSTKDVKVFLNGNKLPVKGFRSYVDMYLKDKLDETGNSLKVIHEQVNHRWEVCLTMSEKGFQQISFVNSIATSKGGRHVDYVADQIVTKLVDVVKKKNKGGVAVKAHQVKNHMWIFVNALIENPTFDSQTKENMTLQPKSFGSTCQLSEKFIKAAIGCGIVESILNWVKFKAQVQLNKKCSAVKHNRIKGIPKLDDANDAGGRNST
human topo II, sequence (P11388 whole entry): as the sequence (P11388 whole entry) above

SMILES | cytotoxic activity in NCI-60 (in words) [1] | interaction with the ATPase domain of topo IIα by STD NMR (in words) [2] | solubility (in words) [4] | unwinding / intercalation (in words) (wheatgerm topo I) | linear plasmid in the cleavage assay (in words) (human topo IIα [5]) | IC50 (human topo IIβ) | IC50 (human topo IIα [7]) | further results
O=c1nc(SCc2ccc(C(F)(F)F)cc2)nc(SCc2ccc3sccc3c2)[nH]1 [Compound 25, 6-((Benzo[b]thiophen-5-ylmethyl)thio)−4-((4-(trifluoromethyl)benzyl)thio)−1,3,5-triazin-2(1H)-one] | more diverse and potent cytotoxic effects | – | – | – | – | – | – | inhibition at 10 µM (U251): 80%; inhibition at 10 µM (SK-MEL-5): 89.5%
CC(C)c1ccc(CSc2nc(SCc3ccc4sccc4c3)[nH]c(=O)n2)cc1 [Compound 26, 6-((Benzo[b]thiophen-5-ylmethyl)thio)−4-((4-isopropylbenzyl)thio)−1,3,5-triazin-2(1H)-one] | much lower compared to 24 and 25 | – | – | – | – | – | – | –
O=c1nc(SCc2cc(F)cc(C(F)(F)F)c2)nc(SCc2ccc3nc(Cl)ccc3c2)[nH]1 [Compound 30, 6-(((2-Chloroquinolin-6-yl)methyl)thio)−4-((3-fluoro-5-(trifluoromethyl)benzyl)thio)−1,3,5-triazin-2(1H)-one] | – | confirmed the interaction | more soluble compared to the previous series; also recorded: more soluble compared to the benzyl-substituted analogues | inhibitors rather than intercalators | only a very weak increase in the linear plasmid at the highest concentration of 125 μM | 10.6 ± 28.8 µM | – | IC50 (human topo IIα [3]): 12 ± 4.8 µM; linear product in the competitive cleavage assay (in words) (human topo IIα [6]): decreased the amount of linear product of the etoposide-topo IIα complex; mode of inhibition with respect to ATP (in words) (human topo II): ATP-competitive inhibition
O=c1nc(SCc2cc(F)cc(C(F)(F)F)c2)nc(SCc2ccc3nc(OCCN4CCOCC4)ccc3c2)[nH]1 [Compound 31, 4-((3-Fluoro-5-(trifluoromethyl)benzyl)thio)−6-(((2-(2-morpholinoethoxy)quinolin-6-yl)methyl)thio)−1,3,5-triazin-2(1H)-one] | – | confirmed the interaction | more soluble compared to the previous series | – | no linear plasmid up to the measured concentration of 125 μM | – | – | IC50 (human topo IIα [3]): 18.5 ± 5.9 µM
O=c1nc(SCc2cc(F)cc(C(F)(F)F)c2)nc(SCc2csc3ccc(Cl)cc23)[nH]1 [Compound 32, 6-(((5-Chlorobenzo[b]thiophen-3-yl)methyl)thio)−4-((3-fluoro-5-(trifluoromethyl)benzyl)thio)−1,3,5-triazin-2(1H)-one] | – | – | – | – | higher even at lower concentrations | 8.3 ± 2.5 µM | 8.7 ± 7.3 µM | IC50, topo IIα-mediated decatenation assay (human topo IIα [3]): single-digit micromolar range
O=c1nc(SCc2ccc(C(F)(F)F)cc2)nc(SCc2csc3ccc(Cl)cc23)[nH]1 [Compound 33, 6-(((5-Chlorobenzo[b]thiophen-3-yl)methyl)thio)−4-((4-(trifluoromethyl)benzyl)thio)−1,3,5-triazin-2(1H)-one] | – | – | – | – | – | – | 7.7 ± 8.5 µM | IC50, topo IIα-mediated decatenation assay (human topo IIα [3]): single-digit micromolar range
O=c1nc(SCc2cc(F)cc(C(F)(F)F)c2)nc(SCc2cccc(C(F)(F)F)c2)[nH]1 [Compound 34, 4-((3-Fluoro-5-(trifluoromethyl)benzyl)thio)− 6-((3-(trifluoromethyl)benzyl)thio)− 1,3,5-triazin-2(1 H)-one] | did not exhibit cytotoxic activity | – | less soluble | – | – | – | – | –
Cc1nc(CSc2nc(SCc3ccc(C(C)C)cc3)nc(=O)[nH]2)cs1 [Compound 37, 4-((4-Isopropylbenzyl)thio)−6-(((2-methylthiazol-4-yl)methyl)thio)−1,3,5-triazin-2(1H)-one] | did not exhibit cytotoxic activity | confirmed its interaction with the ATPase domain | – | inhibitors rather than intercalators | only a very weak increase in the linear plasmid at the highest concentration of 125 μM | 16 ± 39 µM | 108 ± 3.8 µM | –
COc1cc([C@@H]2c3cc4c(cc3[C@@H](O[C@@H]3O[C@@H]5CO[C@@H](C)O[C@H]5[C@H](O)[C@H]3O)[C@H]3COC(=O)[C@H]23)OCO4)cc(OC)c1O [Etoposide, etoposide, reference compound] | – | – | – | showed no signs of unfolding | – | – | – | –
COc1cc(NS(C)(=O)=O)ccc1Nc1c2ccccc2nc2ccccc12 [mAMSA, reference compound] | – | – | – | showed intercalator-mediated effects at all 4 concentrations | – | – | – | –
